The record followed here is ChEMBL document CHEMBL4732155 (Eur J Med Chem, 2021).

A short description of test [1]: Effect on BRIX1 expression in human HCT-116 cells at 15 uM measured after 6 hrs by LC-MS/MS analysis relative to control. In kind it is functional. An outline of the steps:
(§1)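 HCT116 cells treated 6 h with DMSO, 15 μM or 30 μM compound, then pelleted. Peptides (1 μg) separated on a 25 cm C18 nano-column with a 136 min gradient and analysed by label-free LC-MS/MS on an Orbitrap Eclipse. Searched against the UniProt human database and quantified from normalized abundance. Two independent biological replicates per group; log2 fold change versus DMSO, p < 0.05.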

Test [2] is described as follows: Effect on AUP1 expression in human HCT-116 cells at 30 uM measured after 6 hrs by LC-MS/MS analysis relative to control. It is filed as functional. A digest of the protocol:
as §1

Test [3] in a line: Inhibition of proteasomal turnover of p97-independent ODD-luciferase reporter substrate in human HeLa cells incubated for 120 mins by luciferase reporter gene assay. To be noted: 2 h. It is filed as functional, cell-based. A digest of the protocol: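 HeLa cells co-expressing UbG76V-GFP and ODD-Luc were seeded at 5000/well in clear DMEM with 2.5% FBS. They were pretreated with 4 μM MG132 for 60 min at 37 °C, washed with PBS, then given cycloheximide plus compound for 120 min at 37 °C and washed. GFP was read by high-content confocal imaging, then luminescence after 10 min with D-luciferin at r.t. IC50 was fitted from quadruplicates.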

Test [4] in a line: Inhibition of His6-tagged p97 C522T mutant (unknown origin) expressed in Escherichia coli BL21 (DE3) assessed as reduction in ATPase activity measured after 60 mins by biomol green reagent based assay. More on the design: species or system Homo sapiens. An outline of the steps: (§2)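 His6-p97 expressed in E. coli BL21(DE3), purified by Ni-NTA and gel filtration (500–600 kDa fractions, ≥95% pure). Phosphate read by Biomol Green at 635 nm. Eight-dose titrations; IC50 from six replicates. Thiol tests added DTT or cysteine during preincubation.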

Test [5] in a line: Effect on KNTC1 expression in human HCT-116 cells at 30 uM measured after 6 hrs by LC-MS/MS analysis relative to control. In kind it is functional. An outline of the steps:
as §1

The nature of test [6]: Effect on EPPK1 expression in human HCT-116 cells at 30 uM measured after 6 hrs by LC-MS/MS analysis relative to control. In kind it is functional. A digest of the protocol:
as §1

Test [7] in a line: Effect on PRKRIR expression in human HCT-116 cells at 15 uM measured after 6 hrs by LC-MS/MS analysis relative to control. In kind it is functional. A digest of the protocol: as §1
Test [8] can be described thus: Effect on GOLGA3 expression in human HCT-116 cells at 30 uM measured after 6 hrs by LC-MS/MS analysis relative to control. It is filed as functional. A digest of the protocol: as §1
Test [9] can be described thus: Selectivity ratio of IC50 for inhibition of proteasomal turnover of p97-independent ODD-luciferase reporter substrate in human HeLa cells to IC50 for inhibition of p97 in human HeLa cells assessed as reduction in proteasomal turnover of p97-dependent reporter substrate UbG76V-GFP. A digest of the protocol:
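HeLa cells stably carrying both UbG76V-GFP and ODD-Luc, in DMEM with 2.5% FBS, received 4 μM MG132 for 60 min at 37°C. After PBS washes they got cycloheximide plus compound for 120 min at 37°C. GFP was read by confocal imaging, then luminescence after D-luciferin (10 min, r.t.). IC50s for each reporter came from quadruplicates.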

The nature of test [10]: Effect on BRCC3 expression in human HCT-116 cells at 15 uM measured after 6 hrs by LC-MS/MS analysis relative to control. It is filed as functional. An outline of the steps:
as §1

Test [11] can be described thus: Effect on AP2M1 expression in human HCT-116 cells at 30 uM measured after 6 hrs by LC-MS/MS analysis relative to control. In kind it is functional. A digest of the protocol:
as §1

Another test concerns RPMI-8226. Kind of test: Antiproliferative activity against human RPMI-8226 cells after 48 hrs by celltiter-glo luminescence assay. It is filed as functional, cell-based. The conditions noted are these: RPMI-8226, 48 h.
Test [12] can be described thus: Effect on ZFAND1 expression in human HCT-116 cells at 15 uM measured after 6 hrs by LC-MS/MS analysis relative to control. In kind it is functional. A digest of the protocol: as §1
The target in test [13] is T1, Transitional endoplasmic reticulum ATPase (Homo sapiens, UniProt P55072). Kind of test: Binding affinity to His6-tagged p97 (unknown origin) expressed in Escherichia coli BL21 (DE3) assessed as Cys522-adduct formation by tandem mass spectrometry.
Test [14] is described as follows: Effect on GOLGA3 expression in human HCT-116 cells at 15 uM measured after 6 hrs by LC-MS/MS analysis relative to control. In kind it is functional. A digest of the protocol:
as §1

Test [15] is described as follows: Effect on PLEC expression in human HCT-116 cells at 30 uM measured after 6 hrs by LC-MS/MS analysis relative to control. In kind it is functional. An outline of the steps:
as §1

The nature of test [16]: Effect on STIM1 expression in human HCT-116 cells at 15 uM measured after 6 hrs by LC-MS/MS analysis relative to control. It is filed as functional. An outline of the steps:
as §1

Test [17] addresses T1, Transitional endoplasmic reticulum ATPase. The experiment in a line: Inhibition of p97 (unknown origin) expressed in HEK293 cells co-expressing TCRalpha-GFP assessed as reduction in ERAD-dependent reporter substrate TCRalpha-GFP degradation at 10 uM incubated for 60 to 120 mins by immunoblotting analysis. The conditions noted are these: time lower 60.0 min, time upper […]. In kind it is cell-based. A digest of the protocol:
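HEK293 cells stably expressing TCRα-GFP pretreated with 4 μM MG132 for 1 h and washed. Then incubated with 50 μM cycloheximide plus 10 μM compound for 60 or 120 min before harvest. Immunoblotted with anti-GFP, with anti-p97 as loading control.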
For orientation: In western blotting, separated proteins are transferred to a membrane and probed.

The test system of another test is HeLa. The experiment in a line: Antiproliferative activity against human HeLa cells after 48 hrs by celltiter-glo luminescence assay. It is filed as functional, cell-based. For orientation: In ATP-based viability assays light output follows the ATP content of the culture.
Test [18] concerns the target T1, Transitional endoplasmic reticulum ATPase. Kind of test: Irreversible inhibition of p97 in human HeLa cells assessed as reduction in p97-dependent reporter substrate UbG76V-GFP degradation preincubated followed by washout and measured after 17 hrs by luciferase reporter gene assay. The conditions noted are these: in the assay text read “GFP fluorescence assay” for “luciferase reporter gene assay”. In kind it is cell-based. A digest of the protocol: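 HeLa cells expressing UbG76V-GFP/ODD-Luc, 5000 cells/well in DMEM with 2.5% FBS. Pretreated with 4 μM MG132 for 60 min at 37 °C, PBS-washed, then given cycloheximide plus compound for 120 min. After washout, GFP decay followed in cycloheximide for an additional 17 h. GFP read by high-content imaging; luciferase read with D-luciferin; quadruplicates.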
For orientation: Reporter assays use an easily measured gene product as a stand-in for the process of interest.

The nature of test [19]: Inhibition of yeast Cdc48 T532C mutant assessed as reduction in ATPase activity measured after 60 mins by biomol green reagent based assay. On the set-up: species or system Saccharomyces cerevisiae. An outline of the steps:
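Yeast Cdc48 ATPase activity with 200 μM ATP in Tris pH 7.4 buffer containing MgCl2, EDTA, TCEP and Triton X-100, 60 min at room temperature. Biomol Green read at 635 nm. Eight-dose titration; IC50 from six replicates.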

For test [20], the target named is Transitional endoplasmic reticulum ATPase (Homo sapiens, UniProt P55072, C522A). Kind of test: Inhibition of His6-tagged p97 C522A mutant (unknown origin) expressed in Escherichia coli BL21 (DE3) assessed as reduction in ATPase activity measured after 60 mins by biomol green reagent based assay. An outline of the steps: as §2

Usually IC50 stands for the concentration that inhibits the measured activity by half.

Active and inactive are the calls of the source. The rule behind the calls is not given here.

T1 sequence (P55072 2-806 limits assumed): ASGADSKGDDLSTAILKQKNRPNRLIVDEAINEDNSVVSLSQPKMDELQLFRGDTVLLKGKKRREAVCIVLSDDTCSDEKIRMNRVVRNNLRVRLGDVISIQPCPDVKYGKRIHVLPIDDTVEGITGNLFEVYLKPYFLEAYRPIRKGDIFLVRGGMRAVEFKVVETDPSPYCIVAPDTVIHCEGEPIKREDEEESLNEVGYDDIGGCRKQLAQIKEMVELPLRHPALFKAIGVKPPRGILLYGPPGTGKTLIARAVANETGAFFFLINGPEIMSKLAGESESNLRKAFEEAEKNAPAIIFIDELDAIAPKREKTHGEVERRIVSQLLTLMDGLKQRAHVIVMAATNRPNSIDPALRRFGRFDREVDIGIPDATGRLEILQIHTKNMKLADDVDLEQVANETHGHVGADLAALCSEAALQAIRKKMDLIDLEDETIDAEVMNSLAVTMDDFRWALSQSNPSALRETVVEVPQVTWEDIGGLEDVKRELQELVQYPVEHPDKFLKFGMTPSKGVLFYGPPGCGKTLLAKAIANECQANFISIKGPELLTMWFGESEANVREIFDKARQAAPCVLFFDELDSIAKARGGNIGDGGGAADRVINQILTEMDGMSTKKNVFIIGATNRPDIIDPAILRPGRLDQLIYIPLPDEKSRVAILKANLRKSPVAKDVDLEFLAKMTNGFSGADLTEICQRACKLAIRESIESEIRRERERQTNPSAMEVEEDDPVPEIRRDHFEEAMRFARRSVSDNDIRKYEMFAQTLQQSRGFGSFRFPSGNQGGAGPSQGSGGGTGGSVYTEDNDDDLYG
Chain of Transitional endoplasmic reticulum ATPase (Homo sapiens, UniProt P55072, C522A) (P55072 2-806 C522A limits assumed): as the sequence (P55072 2-806 limits assumed) above, with C521A counted along it

In the case of `C=CC(=O)Nc1ncnc2c1c(-c1ccccc1)nn2C(C)(C)C`, the log2FC is 0.52 in test [1]; -0.43 in [2]; -0.87 in [5]; 0.64 in test [6]; 0.69 in [7]; -0.7 in test [8]. The log2FC is on record as 0.94 in test [10]; -0.38 in test [11]; 0.49 in test [12]; -0.36 in test [14]; 0.58 in test [15]; 1.49 in test [16]. For the same compound, the concentration for half-maximal inhibition (IC50) was 35 µM in [3]; 82 µM in test [4]; 3.4 µM in the test on RPMI-8226; 6.1 µM in the test with HeLa; 14 µM in test [19]; 110 µM in [20]. Also, the Selectivity ratio in [9] was found to be 20. Further, the result in [13] was Active. In addition, the inhibition result in [17] and in [18] was “Active” throughout.
